Assay results: ChEMBL document CHEMBL4422632, “Design of Novel Inhibitors of Human Thymidine Phosphorylase: Synthesis, Enzyme Inhibition, in Vitro Toxicity, and Impact on Human Glioblastoma Cancer” (J Med Chem, 2019)
Activity calls are given as the source filed them. The rule behind the calls is not given here.

Legend:
[1] = Cytotoxicity against human HepG2 cells assessed as cell viability at 1000 uM after 72 hrs by MTT assay relative to control; type: cell-based; details: read-out: Activity
Summary of the method: (§1)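 Cells grown in DMEM with 10% FBS at 37 °C, 5% CO₂; seeded 2 x 10³ cells/well, adhered 24 h, then exposed 72 h. MTT: 1 mg/mL for 3 h, formazan in DMSO, absorbance 595 nm. NRU: neutral red 25 µg/mL in serum-free medium for 3 h, desorbed in ethanol:acetic acid:water. Viability as % of untreated control; mean ± SEM of three to five independent experiments in triplicate.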

[2] = Cytotoxicity against human U87MG cells assessed as cell viability at 500 uM after 72 hrs by neutral red uptake-based assay relative to control; parameters: species or system U-87MG ATCC; details: read-out: Activity
Summary of the method: (§2)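 Cells kept in DMEM with 10% heat-inactivated FBS, 1% penicillin-streptomycin and 0.1% fungizone at 37 °C, 5% CO₂. U-87 MG seeded at 2 x 10^3 cells/well, RAW 264.7 at 5 x 10^2, adhered 24 h, then exposed 72 h. MTT: 1 mg/mL for 3 h, formazan in DMSO, A595. NRU: 25 μg/mL dye, 3 h, ethanol:acetic acid:water desorb. Untreated wells = 100%; three to five independent experiments in triplicate.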

[3] = Cytotoxicity against human HepG2 cells assessed as cell viability at 250 uM after 72 hrs by MTT assay relative to control; type: cell-based; details: read-out: Activity; summary of the method: as §1
[4] = Cytotoxicity against human U87MG cells assessed as cell viability at 50 uM after 72 hrs by neutral red uptake-based assay relative to control; parameters: species or system U-87MG ATCC; details: read-out: Activity; summary of the method: as §2
[5] = Cytotoxicity against human HaCaT cells assessed as cell viability at 250 uM after 72 hrs by neutral red uptake-based assay relative to control; details: read-out: Activity; summary of the method: as §1
[6] = Cytotoxicity against African green monkey Vero cells assessed as cell viability at 250 uM after 72 hrs by neutral red uptake-based assay relative to control; details: chlorocebus sabaeus, read-out: Activity; summary of the method: as §1
[7] = Cytotoxicity against mouse RAW264.7 cells assessed as cell viability at 25 uM after 72 hrs by neutral red uptake-based assay relative to control; details: read-out: Activity; summary of the method: as §2
[8] = Cytotoxicity against human HepG2 cells assessed as cell viability at 25 uM after 72 hrs by MTT assay relative to control; type: cell-based; details: read-out: Activity; summary of the method: as §1
[9] = MRT in CF1 mouse at 50 mg/kg, ip by non-compartmental analysis; type: ADME, organism-based; details: in vivo
Cytochrome P450 1A2 = biological target: T1, Cytochrome P450 1A2 (Homo sapiens, UniProt P05177); assay: Inhibition of CYP1A2 in human liver microsomes by HPLC-MS/MS analysis; type: ADME
T1 sequence (P05177 whole entry): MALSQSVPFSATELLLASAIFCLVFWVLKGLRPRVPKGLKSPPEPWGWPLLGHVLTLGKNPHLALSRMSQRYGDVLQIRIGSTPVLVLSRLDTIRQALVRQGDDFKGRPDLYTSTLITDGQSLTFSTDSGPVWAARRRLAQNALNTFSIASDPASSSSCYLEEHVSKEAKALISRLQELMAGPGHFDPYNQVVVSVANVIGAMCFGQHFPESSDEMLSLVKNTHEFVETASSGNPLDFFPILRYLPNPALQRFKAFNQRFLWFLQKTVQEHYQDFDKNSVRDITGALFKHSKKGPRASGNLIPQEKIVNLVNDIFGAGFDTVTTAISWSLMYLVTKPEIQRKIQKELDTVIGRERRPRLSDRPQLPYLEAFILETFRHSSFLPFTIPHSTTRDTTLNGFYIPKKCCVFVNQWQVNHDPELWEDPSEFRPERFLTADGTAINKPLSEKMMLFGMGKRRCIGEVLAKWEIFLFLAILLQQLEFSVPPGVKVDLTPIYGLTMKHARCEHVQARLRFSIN

[10] = Cytotoxicity against African green monkey Vero cells assessed as cell viability at 50 uM after 72 hrs by MTT assay relative to control; type: cell-based; details: chlorocebus sabaeus, read-out: Activity; summary of the method: as §1
[11] = Cytotoxicity against human U87MG cells assessed as cell viability at 1000 uM after 72 hrs by neutral red uptake-based assay relative to control; parameters: species or system U-87MG ATCC; details: read-out: Activity; summary of the method: as §2
[12] = Elimination rate constant in CF1 mouse at 50 mg/kg, ip by non-compartmental analysis; type: ADME, organism-based; details: in vivo
[13] = Cytotoxicity against mouse RAW264.7 cells assessed as cell viability at 250 uM after 72 hrs by neutral red uptake-based assay relative to control; details: read-out: Activity; summary of the method: as §2
U-87 MG [14] = assay: Anti-angiogenic activity in tumor of human U87MG cells xenografted in nude BALB/c mouse assessed as reduction in number of blood vessels at 50 mg/kg, ip administered for 14 days by hematoxylin and eosin-staining based light microscopy; type: functional, organism-based; details: U-87MG ATCC
Summary of the method: (§3)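 U-87 MG flank xenografts (5 x 10⁵ cells) in male nude mice; ip treatment daily from about 50 mm³ for 14 days, with temozolomide at 50 mg/kg/day in the co-treatment arm. Vessel density counted on HE-stained 3 µm sections by hot-spot method, mean of four fields per tumor at x200, avoiding gross haemorrhage. One-way ANOVA/Dunnett.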

[15] = Tmax in CF1 mouse at 50 mg/kg, ip by non-compartmental analysis; type: ADME, organism-based; details: in vivo
[16] = Cytotoxicity against human U87MG cells assessed as cell viability at 100 uM after 72 hrs by MTT assay relative to control; type: cell-based, U-87MG ATCC; details: read-out: Activity; summary of the method: as §1
U-87 MG [17] = assay: Anti-angiogenic activity in tumor of human U87MG cells xenografted in nude BALB/c mouse assessed as reduction in number of blood vessels at 50 mg/kg, ip administered for 14 days by hematoxylin and eosin-staining based light microscopy co-treated with temozolamide; type: functional, organism-based; details: U-87MG ATCC; summary of the method: as §3
[18] = Cytotoxicity against human HaCaT cells assessed as cell viability at 500 uM after 72 hrs by MTT assay relative to control; type: cell-based; details: read-out: Activity; summary of the method: as §1
[19] = Toxicity in nude BALB/c mouse xenografted with human U87MG cells assessed as reduction in body weight at 50 mg/kg, […] co-treated with temozolamide; type: organism-based; details: in vivo, ip, 120 h
U-87 MG [20] = assay: In-vivo inhibition of cell proliferation in human U87MG cells xenografted in BALB/c nude mouse at 50 mg/kg, ip after 14 days by Ki-67b-staining based assay; type: functional, organism-based; details: U-87MG ATCC
Summary of the method: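 Male BALB/c nude mice implanted subcutaneously with 5 x 10⁵ U-87 MG cells in the right flank. Treated IP at 50 mg/kg/day for 14 days, with saline controls, starting once tumors reached about 50 mm³. Tumors fixed in formaldehyde and cut at 3 µm. Citrate pH 6 antigen retrieval.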

[21] = Cytotoxicity against human HaCaT cells assessed as cell viability at 250 uM after 72 hrs by MTT assay relative to control; type: cell-based; details: read-out: Activity; summary of the method: as §1
[22] = Cytotoxicity against human HaCaT cells assessed as cell viability at 1000 uM after 72 hrs by MTT assay relative to control; type: cell-based; details: read-out: Activity; summary of the method: as §1
[23] = Cytotoxicity against African green monkey Vero cells assessed as cell viability at 100 uM after 72 hrs by neutral red uptake-based assay relative to control; details: chlorocebus sabaeus, read-out: Activity; summary of the method: as §1
[24] = Cmax in CF1 mouse at 50 mg/kg, ip by non-compartmental analysis; type: ADME, organism-based; parameters: dose 50 mg/kg, route intraperitoneal; details: in vivo
Summary of the method: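 Male CF1 mice received a single ip injection of 50 mg/kg in 0.9% saline; 3 animals per time point, killed 0.03, 0.08, 0.25, 0.5, 1 and 2 h after dosing; blood collected in heparin tubes.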

[25] = Cytotoxicity against human HaCaT cells assessed as cell viability at 100 uM after 72 hrs by neutral red uptake-based assay relative to control; details: read-out: Activity; summary of the method: as §1

Compound `O=c1[nH]c(CNC(CO)CO)c(I)c(=O)[nH]1` has a viability at 72 h, 1000 µM [1] of 82%, a viability at 72 h, 500 µM [2] of 93% and a viability at 72 h, 250 µM [3] of 100%. The viability at 72 h, 50 µM [4] was 101%, the viability at 72 h, 250 µM [5] was 100% and the viability at 72 h, 250 µM [6] was 103%. The viability at 72 h, 25 µM [7] was 105%, the viability at 72 h, 25 µM [8] was 103% and the MRT [9] was 24 min. For the same compound, the IC50 (Cytochrome P450 1A2) was greater than 100 µM, the viability at 72 h, 50 µM [10] was 97% and the viability at 72 h, 1000 µM [11] was 72%. For the same compound, the k el [12] was 0.000383 s⁻¹, the viability at 72 h, 250 µM [13] was 85% and the Activity (U-87 MG [14]) was “Active”. For the same compound, the Tmax [15] was 4.8 min, the viability at 72 h, 100 µM [16] was 96% and the Activity (U-87 MG [17]) was “Active”. The viability at 72 h, 500 µM [18] was 93%, the Activity [19] was “Non-Toxic” and the inhibition (U-87 MG [20]) was “inactive”. The viability at 72 h, 250 µM [21] was 96%, the viability at 72 h, 1000 µM [22] was 81% and the viability at 72 h, 100 µM [23] was 108%. It also gave a Cmax [24] of 34800 ng/mL and a viability at 72 h, 100 µM [25] of 104%.
